Columns and labels:
[1] = target: T1, Interstitial collagenase (Homo sapiens) (UniProt P03956); assay: Inhibition of human MMP1 catalytic domain at 50 uM after 1 hr by fluorescent substrate assay
T1 sequence (whole entry): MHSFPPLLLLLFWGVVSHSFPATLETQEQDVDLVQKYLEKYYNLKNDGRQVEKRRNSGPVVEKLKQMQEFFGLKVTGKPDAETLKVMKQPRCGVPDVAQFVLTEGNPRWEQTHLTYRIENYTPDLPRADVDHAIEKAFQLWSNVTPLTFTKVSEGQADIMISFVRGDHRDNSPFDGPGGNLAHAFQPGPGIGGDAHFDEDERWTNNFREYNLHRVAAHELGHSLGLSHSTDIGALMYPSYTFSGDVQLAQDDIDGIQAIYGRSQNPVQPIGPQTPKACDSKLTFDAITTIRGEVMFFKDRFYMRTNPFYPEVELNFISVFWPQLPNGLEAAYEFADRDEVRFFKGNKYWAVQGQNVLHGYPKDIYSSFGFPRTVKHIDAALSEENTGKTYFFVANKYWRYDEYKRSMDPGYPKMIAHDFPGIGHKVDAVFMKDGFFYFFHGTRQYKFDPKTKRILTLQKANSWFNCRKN
How it was run: (§1)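 Single-concentration screen: each inhibitor tested at 50 µM against recombinant human MMP catalytic domain (MMP-1, MMP-2 or MMP-3) in a fluorescent substrate assay, with activity reported as percent inhibition.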

Stromelysin-1 [2] = target: T2, Stromelysin-1 (Homo sapiens, UniProt P08254); assay: Inhibition of human MMP3 catalytic domain at 50 uM after 1 hr by fluorescent substrate assay; how it was run: as §1
T2 sequence (P08254 whole entry, the tested form may be a part): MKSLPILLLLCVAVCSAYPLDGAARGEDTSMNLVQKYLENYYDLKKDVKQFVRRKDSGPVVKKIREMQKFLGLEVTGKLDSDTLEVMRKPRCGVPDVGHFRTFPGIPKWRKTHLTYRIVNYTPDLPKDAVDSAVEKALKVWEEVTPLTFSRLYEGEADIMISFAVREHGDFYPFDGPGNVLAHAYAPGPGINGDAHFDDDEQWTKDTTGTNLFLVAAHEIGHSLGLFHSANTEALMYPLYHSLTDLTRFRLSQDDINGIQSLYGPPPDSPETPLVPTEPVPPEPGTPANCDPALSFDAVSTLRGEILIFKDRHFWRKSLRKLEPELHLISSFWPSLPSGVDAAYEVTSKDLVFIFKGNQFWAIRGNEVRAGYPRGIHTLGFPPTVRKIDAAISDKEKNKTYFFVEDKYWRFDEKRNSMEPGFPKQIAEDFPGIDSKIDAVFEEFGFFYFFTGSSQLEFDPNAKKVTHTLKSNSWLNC

[3] = target: T3, 72 kDa type IV collagenase (Homo sapiens, UniProt P08253); assay: Inhibition of human MMP2 catalytic domain at 50 uM after 1 hr by fluorescent substrate assay; how it was run: as §1
Target sequence in this assay (P08253 110-660 limits assumed): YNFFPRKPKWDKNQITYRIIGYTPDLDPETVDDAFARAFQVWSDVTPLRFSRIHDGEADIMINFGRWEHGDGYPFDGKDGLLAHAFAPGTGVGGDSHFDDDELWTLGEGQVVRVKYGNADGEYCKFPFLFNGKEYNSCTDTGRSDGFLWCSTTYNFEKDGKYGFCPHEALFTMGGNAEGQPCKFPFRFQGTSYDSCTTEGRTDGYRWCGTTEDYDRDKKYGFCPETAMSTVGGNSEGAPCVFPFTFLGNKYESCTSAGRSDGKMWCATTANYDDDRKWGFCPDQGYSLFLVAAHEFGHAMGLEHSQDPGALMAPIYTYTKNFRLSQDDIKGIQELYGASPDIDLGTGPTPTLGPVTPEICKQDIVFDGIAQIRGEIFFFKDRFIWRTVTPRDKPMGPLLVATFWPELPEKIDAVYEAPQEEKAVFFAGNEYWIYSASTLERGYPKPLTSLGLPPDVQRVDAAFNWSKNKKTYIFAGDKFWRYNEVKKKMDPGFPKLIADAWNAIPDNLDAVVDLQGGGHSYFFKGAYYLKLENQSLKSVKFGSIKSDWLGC

Stromelysin-1 [4] = target: T2, Stromelysin-1; assay: Inhibition of human MMP3 catalytic domain by fluorescent substrate assay
How it was run: (§2)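 IC50 against human MMP catalytic domain (MMP-1, MMP-2 or MMP-3) from a fluorescent substrate assay. It was determined only for inhibitors showing relatively strong inhibition in the 50 µM screen.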

[5] = target: T3, 72 kDa type IV collagenase; assay: Inhibition of human MMP2 catalytic domain by fluorescent substrate assay; how it was run: as §2
Target sequence in this assay (P08253 whole entry, the tested form may be a part): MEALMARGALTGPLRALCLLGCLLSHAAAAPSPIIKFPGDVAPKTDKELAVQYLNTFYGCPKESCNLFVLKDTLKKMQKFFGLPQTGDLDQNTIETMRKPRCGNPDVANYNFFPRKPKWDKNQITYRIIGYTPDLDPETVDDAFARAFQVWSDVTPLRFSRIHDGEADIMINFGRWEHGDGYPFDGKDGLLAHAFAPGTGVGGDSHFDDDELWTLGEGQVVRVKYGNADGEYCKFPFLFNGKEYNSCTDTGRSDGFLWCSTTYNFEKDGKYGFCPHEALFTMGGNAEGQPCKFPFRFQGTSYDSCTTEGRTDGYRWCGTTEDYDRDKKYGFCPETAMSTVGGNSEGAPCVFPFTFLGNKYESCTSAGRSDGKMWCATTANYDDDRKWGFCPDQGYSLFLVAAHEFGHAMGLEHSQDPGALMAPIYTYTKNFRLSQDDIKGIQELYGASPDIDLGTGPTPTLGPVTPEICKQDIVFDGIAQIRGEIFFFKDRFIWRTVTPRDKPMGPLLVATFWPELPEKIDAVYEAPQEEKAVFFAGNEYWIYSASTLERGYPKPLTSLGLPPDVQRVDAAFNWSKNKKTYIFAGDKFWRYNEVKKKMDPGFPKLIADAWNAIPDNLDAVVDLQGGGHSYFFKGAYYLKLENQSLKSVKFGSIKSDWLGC

Interstitial collagenase = target: T4, Interstitial collagenase (Homo sapiens, UniProt P03956); assay: Inhibition of human MMP1 catalytic domain by fluorescent substrate assay; how it was run: as §2
T4 sequence (P03956 whole entry): T1 sequence (whole entry)

SMILES | inhibition [1] | inhibition (Stromelysin-1 [2]) | inhibition [3] | IC50 (Stromelysin-1 [4]) | IC50 [5] | IC50 (Interstitial collagenase)
CCOC(=O)c1c(C)oc(CNCc2ccc(-c3ccccc3)cc2)c(O)c1=O | 13% | < 1% | 18% |  |  | 
O=C(NCc1ccc(-c2ccccc2)cc1)c1cc(=S)c(O)co1 | 62% | 91% | 98% | 13.3 µM | 14.4 µM | 44 µM
Cc1cc(=O)c(O)c(CNCc2ccc(-c3ccccc3)cc2)o1 | 6% | 4% | 63% |  | 37.7 µM | 
O=C(NCc1ccc(-c2ccccc2)cc1)c1cc(=O)c(O)co1 | 12% | 44% | 14% |  |  | 
COc1ccc(CNC(=O)c2c(C)oc(CO)c(O)c2=O)cc1 | 18% | 32% | 24% |  |  | 
COc1ccc(CNC(=O)c2cc(=S)c(O)co2)cc1 | 31% | 91% | 85% | 13.9 µM |  | 
COc1ccc(CNC(=O)c2c(C)occ(O)c2=O)cc1 | 15% | 18% | 33% |  |  | 
Cc1occ(O)c(=S)c1C(=O)NCc1ccc(-c2ccccc2)cc1 | 52% | 45% | 94% |  | 23 µM | 

Second part, the molecule after the results:

inhibition [1] | inhibition (Stromelysin-1 [2]) | inhibition [3] | IC50 (Stromelysin-1 [4]) | IC50 [5] | IC50 (Interstitial collagenase) | SMILES
66% | 94% | 25% | 3.7 µM |  |  | Cc1cc(=O)c(O)c(C(=O)NCc2ccc(O)cc2)o1
21% | 26% | 15% |  |  |  | Cc1cc(=O)c(O)c(COCc2ccc(-c3ccccc3)cc2)o1
49% | 36% | 69% |  | 30 µM |  | COc1ccc(CNC(=O)c2c(C)occ(O)c2=S)cc1
17% | 32% | 24% |  |  |  | Cc1occ(O)c(=O)c1C(=O)NCc1ccc(O)cc1
15% | 28% | 21% |  |  |  | Cc1occ(O)c(=O)c1C(=O)NCc1ccc(-c2ccccc2)cc1
 |  |  |  |  | > 50 µM | Cc1cc(=O)c(O)c(C(=O)NCc2ccc(-c3ccccc3)cc2)o1
16% | 22% | 11% |  |  |  | COc1ccc(CNC(=O)c2cc(=O)c(O)co2)cc1
 |  |  | 5.6 µM |  |  | Cc1cc(=S)c(O)c(C(=O)NCc2ccc(-c3ccccc3)cc2)o1
70% | 97% | 94% | 16.4 µM | 19 µM | 30 µM | COc1ccc(CNC(=O)c2oc(C)cc(=S)c2O)cc1
29% | 93% | 26% |  |  |  | COc1ccc(CNC(=O)c2oc(C)cc(=O)c2O)cc1

Reference: ChEMBL document CHEMBL1153938, “Synthesis of hydroxypyrone- and hydroxythiopyrone-based matrix metalloproteinase inhibitors: developing a structure-activity relationship” (Bioorg Med Chem Lett, 2009)
